Results from ChEMBL document CHEMBL1140564, “Macrocyclic ureas as potent and selective Chk1 inhibitors: an improved synthesis, kinome profiling, structure-activity relationships, and preliminary pharmacokinetics” (Bioorg Med Chem Lett, 2007).
Activity calls are given as the source filed them. The rule behind the calls is not given here.

What was measured:
NCI-H1299 = assay: Inhibition of doxorubicin-induced cell cycle arrest in H1299 cells at G2/M phase by FACS assay; type: functional, cell-based; conditions: Homo sapiens
In short: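 H1299 cells treated with 500 nM doxorubicin to induce G2/M arrest, with or without inhibitor at various concentrations, up to 10 μM. Cells stained with propidium iodide and DNA content analysed by FACS. EC50 for abrogation of the Dox-induced G2/M checkpoint.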

HeLa = assay: Cytotoxicity against HeLa cells by MTS assay; type: functional, cell-based; conditions: Homo sapiens
[1] = Cell cycle arrest in H1299 cells by accumulation at G2/M phase by FACS assay; type: functional, cell-based; conditions: Homo sapiens, NCI-H1299
[2] = molecular target: T1, Serine/threonine-protein kinase Chk1 (Homo sapiens, UniProt O14757); assay: Inhibition of Chk1
T1 sequence (O14757 whole entry): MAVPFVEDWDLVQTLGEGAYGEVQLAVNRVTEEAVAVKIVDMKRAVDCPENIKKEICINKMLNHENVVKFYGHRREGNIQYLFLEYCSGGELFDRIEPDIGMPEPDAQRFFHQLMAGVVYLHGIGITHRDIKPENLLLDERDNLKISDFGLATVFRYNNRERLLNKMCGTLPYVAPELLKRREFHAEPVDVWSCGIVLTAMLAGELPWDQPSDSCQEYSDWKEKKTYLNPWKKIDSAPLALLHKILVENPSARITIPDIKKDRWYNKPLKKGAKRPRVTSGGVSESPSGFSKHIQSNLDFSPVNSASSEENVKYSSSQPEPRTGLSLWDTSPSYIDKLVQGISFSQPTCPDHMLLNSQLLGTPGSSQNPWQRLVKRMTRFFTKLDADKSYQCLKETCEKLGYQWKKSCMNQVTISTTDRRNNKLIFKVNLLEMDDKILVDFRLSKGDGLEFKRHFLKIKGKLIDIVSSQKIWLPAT

[3] = molecular target: Muscle, skeletal receptor tyrosine-protein kinase (Homo sapiens, UniProt O15146); assay: Inhibition of MUSK
[4] = Inhibition of CMET; parameters: species or system Homo sapiens
TAK1/TAB1 = TAK1/TAB1 (Homo sapiens, UniProt O43318); assay: Inhibition of TAK1-TAB1
[5] = Inhibition of PKG1B; parameters: species or system Homo sapiens
[6] = Inhibition of PKG1A; parameters: species or system Homo sapiens
[7] = molecular target: Serine/threonine-protein kinase DCLK2 (Homo sapiens, UniProt Q8N568); assay: Inhibition of DCAMKL2
[8] = molecular target: Serine/threonine-protein kinase TBK1 (Homo sapiens, UniProt Q9UHD2); assay: Inhibition of TBK1
[9] = molecular target: Serine/threonine-protein kinase Nek11 (Homo sapiens, UniProt Q8NG66); assay: Inhibition of NEK11
[10] = Inhibition of JNK1a1; parameters: species or system Homo sapiens
[11] = molecular target: Serine/threonine-protein kinase Sgk1 (Homo sapiens, UniProt O00141); assay: Inhibition of SGK
[12] = molecular target: Cyclin-dependent kinase 9 (Homo sapiens, UniProt P50750); assay: Inhibition of CDK9
[13] = molecular target: Cyclin-dependent kinase 6 (Homo sapiens, UniProt Q00534); assay: Inhibition of CDK6
[14] = molecular target: Serine/threonine-protein kinase 31 (Homo sapiens, UniProt Q9BXU1); assay: Inhibition of STK31
[15] = Inhibition of PHK lambda 2; parameters: species or system Homo sapiens
[16] = molecular target: Serine/threonine-protein kinase 33 (Homo sapiens, UniProt Q9BYT3); assay: Inhibition of STK33
[17] = Inhibition of AUR1; parameters: species or system Homo sapiens
[18] = molecular target: Mitogen-activated protein kinase kinase kinase 9 (Homo sapiens, UniProt P80192); assay: Inhibition of MLK1
[19] = Inhibition of JNK2a2; parameters: species or system Homo sapiens
[20] = Inhibition of PKA; parameters: species or system Homo sapiens
[21] = molecular target: Serine/threonine-protein kinase WNK2 (Homo sapiens, UniProt Q9Y3S1); assay: Inhibition of WNK2
SRSF protein kinase 3 = SRSF protein kinase 3 (Homo sapiens, UniProt Q9UPE1); assay: Inhibition of MSSK1
[22] = molecular target: Cyclin-dependent kinase 7 (Homo sapiens, UniProt P50613); assay: Inhibition of CDK7
[23] = molecular target: Calcium/calmodulin-dependent protein kinase type IV (Homo sapiens, UniProt Q16566); assay: Inhibition of CAMK4
[24] = Inhibition of AUR2; parameters: species or system Homo sapiens
[25] = molecular target: NUAK family SNF1-like kinase 1 (Homo sapiens, UniProt O60285); assay: Inhibition of ARK5
[26] = molecular target: 5'-AMP-activated protein kinase subunit beta-1 (Homo sapiens, UniProt Q9Y478); assay: Inhibition of AMPK
[27] = molecular target: Serine/threonine-protein kinase Nek3 (Homo sapiens, UniProt P51956); assay: Inhibition of NEK3
[28] = molecular target: Ribosomal protein S6 kinase alpha-4 (Homo sapiens, UniProt O75676); assay: Inhibition of MSK2

Serine/threonine-protein kinase TBK1, sequence (Q9UHD2 whole entry): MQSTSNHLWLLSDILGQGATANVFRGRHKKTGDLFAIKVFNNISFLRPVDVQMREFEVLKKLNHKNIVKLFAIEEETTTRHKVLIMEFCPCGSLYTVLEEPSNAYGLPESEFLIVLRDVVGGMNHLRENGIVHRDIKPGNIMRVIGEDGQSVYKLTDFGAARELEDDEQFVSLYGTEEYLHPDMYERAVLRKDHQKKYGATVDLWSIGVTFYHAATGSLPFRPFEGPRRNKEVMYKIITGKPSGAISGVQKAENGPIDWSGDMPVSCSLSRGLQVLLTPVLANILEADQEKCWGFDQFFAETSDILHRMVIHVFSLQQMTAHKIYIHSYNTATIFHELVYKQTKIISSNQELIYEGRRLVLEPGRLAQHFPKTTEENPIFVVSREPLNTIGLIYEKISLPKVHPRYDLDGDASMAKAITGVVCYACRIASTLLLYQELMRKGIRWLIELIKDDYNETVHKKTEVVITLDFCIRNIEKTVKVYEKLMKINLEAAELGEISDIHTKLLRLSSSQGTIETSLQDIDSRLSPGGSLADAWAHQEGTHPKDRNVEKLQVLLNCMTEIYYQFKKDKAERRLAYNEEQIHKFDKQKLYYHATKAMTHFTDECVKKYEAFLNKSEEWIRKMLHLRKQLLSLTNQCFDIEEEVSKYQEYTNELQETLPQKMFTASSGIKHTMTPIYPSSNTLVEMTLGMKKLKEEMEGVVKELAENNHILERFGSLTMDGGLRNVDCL
Serine/threonine-protein kinase 33, sequence (Q9BYT3 whole entry): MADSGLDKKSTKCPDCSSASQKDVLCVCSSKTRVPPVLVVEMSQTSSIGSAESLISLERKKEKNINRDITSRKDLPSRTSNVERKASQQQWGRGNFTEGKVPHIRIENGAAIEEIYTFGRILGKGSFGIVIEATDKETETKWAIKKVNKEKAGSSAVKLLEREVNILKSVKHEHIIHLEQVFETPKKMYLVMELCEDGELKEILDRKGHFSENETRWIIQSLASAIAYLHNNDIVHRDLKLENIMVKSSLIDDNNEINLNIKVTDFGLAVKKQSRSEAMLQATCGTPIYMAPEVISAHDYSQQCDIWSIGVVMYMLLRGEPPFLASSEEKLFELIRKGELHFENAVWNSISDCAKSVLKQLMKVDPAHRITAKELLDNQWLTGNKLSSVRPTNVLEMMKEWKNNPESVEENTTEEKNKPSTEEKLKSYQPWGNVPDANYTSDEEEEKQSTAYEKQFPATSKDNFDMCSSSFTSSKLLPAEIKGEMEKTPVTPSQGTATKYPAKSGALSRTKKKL
SRSF protein kinase 3, sequence (Q9UPE1 whole entry): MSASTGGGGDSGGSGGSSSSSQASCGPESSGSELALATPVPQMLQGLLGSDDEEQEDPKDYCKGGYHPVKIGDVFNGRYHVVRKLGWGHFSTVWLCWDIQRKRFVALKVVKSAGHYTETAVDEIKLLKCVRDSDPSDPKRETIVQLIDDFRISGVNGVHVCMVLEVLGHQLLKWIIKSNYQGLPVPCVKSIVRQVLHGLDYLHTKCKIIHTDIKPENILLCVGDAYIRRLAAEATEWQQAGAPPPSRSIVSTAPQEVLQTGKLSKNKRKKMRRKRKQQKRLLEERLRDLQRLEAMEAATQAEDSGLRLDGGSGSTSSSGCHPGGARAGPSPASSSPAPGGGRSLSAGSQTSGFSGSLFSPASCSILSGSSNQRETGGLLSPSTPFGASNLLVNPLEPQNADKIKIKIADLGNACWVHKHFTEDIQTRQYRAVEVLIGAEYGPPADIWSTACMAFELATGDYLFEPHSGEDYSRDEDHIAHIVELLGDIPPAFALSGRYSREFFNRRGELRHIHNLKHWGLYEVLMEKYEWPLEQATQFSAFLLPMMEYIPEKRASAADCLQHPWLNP
Serine/threonine-protein kinase 31, sequence (Q9BXU1 whole entry): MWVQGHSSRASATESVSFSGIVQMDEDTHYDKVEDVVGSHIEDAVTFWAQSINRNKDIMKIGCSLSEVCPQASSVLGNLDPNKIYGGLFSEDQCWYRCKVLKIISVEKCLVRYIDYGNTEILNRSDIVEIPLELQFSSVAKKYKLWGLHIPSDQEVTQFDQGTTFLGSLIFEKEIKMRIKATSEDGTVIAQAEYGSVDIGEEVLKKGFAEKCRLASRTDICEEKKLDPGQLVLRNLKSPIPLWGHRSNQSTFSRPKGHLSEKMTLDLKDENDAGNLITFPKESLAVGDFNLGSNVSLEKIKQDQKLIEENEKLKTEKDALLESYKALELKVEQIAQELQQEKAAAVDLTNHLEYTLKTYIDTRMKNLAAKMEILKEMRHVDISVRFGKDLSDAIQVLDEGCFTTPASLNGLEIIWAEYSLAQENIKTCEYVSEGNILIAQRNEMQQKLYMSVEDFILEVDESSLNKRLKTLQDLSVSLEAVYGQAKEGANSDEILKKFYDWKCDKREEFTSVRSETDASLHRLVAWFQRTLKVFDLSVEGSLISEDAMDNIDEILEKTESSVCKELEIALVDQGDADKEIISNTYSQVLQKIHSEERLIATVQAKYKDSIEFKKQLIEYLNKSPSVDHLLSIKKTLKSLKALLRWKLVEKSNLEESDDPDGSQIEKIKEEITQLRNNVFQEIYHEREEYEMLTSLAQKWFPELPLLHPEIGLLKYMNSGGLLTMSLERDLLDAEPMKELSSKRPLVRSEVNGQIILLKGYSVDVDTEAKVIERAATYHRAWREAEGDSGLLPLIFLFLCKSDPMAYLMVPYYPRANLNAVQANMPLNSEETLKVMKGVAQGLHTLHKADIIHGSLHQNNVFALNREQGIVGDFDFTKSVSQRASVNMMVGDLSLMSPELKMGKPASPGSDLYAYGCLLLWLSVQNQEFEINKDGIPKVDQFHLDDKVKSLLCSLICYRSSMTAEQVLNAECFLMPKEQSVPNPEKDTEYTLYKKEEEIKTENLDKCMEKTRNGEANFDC
Serine/threonine-protein kinase WNK2, sequence (Q9Y3S1 whole entry): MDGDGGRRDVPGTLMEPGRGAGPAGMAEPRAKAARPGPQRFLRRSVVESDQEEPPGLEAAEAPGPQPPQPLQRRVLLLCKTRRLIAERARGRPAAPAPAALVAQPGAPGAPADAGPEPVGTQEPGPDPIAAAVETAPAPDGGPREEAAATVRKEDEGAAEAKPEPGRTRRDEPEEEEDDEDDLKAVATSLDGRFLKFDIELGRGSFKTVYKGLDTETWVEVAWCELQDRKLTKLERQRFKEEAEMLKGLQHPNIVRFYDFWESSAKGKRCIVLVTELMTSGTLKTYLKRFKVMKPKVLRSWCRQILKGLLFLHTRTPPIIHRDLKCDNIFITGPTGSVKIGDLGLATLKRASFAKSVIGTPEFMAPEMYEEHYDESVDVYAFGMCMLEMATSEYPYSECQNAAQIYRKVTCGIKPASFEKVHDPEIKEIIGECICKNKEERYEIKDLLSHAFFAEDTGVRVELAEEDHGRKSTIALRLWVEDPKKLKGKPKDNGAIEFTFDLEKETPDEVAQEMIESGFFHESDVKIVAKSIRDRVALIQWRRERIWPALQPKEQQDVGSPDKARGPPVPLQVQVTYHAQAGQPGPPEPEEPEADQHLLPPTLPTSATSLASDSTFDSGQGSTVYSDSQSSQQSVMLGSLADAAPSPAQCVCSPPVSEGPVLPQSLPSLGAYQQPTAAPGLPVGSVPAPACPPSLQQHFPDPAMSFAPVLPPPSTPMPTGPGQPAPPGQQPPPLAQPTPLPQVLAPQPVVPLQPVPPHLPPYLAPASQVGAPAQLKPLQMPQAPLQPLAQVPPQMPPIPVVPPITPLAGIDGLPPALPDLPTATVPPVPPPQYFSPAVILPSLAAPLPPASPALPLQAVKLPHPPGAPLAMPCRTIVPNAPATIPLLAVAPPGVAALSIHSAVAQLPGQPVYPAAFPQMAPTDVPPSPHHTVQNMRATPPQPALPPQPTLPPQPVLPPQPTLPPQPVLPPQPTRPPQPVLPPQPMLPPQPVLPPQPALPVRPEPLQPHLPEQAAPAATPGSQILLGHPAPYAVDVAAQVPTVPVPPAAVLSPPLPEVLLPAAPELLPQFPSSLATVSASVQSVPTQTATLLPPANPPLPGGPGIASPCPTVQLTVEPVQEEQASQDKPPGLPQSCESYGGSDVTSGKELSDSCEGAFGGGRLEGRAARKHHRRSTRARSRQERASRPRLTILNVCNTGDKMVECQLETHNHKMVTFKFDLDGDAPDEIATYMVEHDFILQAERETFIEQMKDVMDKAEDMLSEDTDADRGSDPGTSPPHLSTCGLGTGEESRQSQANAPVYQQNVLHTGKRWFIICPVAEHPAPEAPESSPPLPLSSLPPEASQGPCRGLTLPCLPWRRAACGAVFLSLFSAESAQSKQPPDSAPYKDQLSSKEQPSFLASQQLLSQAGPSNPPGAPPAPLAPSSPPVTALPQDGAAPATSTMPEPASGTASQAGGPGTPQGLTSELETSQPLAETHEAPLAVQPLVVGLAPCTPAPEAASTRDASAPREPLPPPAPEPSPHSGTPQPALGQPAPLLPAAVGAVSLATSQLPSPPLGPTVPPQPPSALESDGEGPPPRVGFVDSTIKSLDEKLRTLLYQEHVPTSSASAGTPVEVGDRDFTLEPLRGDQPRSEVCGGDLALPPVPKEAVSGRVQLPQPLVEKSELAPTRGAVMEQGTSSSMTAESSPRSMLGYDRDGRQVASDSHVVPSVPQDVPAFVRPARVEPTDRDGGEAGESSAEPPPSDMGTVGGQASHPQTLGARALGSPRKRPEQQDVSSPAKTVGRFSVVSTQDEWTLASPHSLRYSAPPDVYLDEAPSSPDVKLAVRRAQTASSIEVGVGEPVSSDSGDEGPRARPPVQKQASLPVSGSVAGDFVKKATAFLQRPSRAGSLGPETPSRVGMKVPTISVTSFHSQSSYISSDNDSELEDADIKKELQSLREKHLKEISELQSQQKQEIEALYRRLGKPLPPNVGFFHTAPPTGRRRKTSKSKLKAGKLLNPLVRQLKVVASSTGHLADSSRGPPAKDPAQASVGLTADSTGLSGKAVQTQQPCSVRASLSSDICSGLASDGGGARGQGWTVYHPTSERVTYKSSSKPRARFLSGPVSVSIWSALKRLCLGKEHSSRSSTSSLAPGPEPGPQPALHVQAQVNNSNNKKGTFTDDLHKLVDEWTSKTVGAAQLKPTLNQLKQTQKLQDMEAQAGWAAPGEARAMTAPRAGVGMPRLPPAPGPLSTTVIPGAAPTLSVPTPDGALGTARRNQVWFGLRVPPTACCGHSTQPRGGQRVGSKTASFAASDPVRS

## N#Cc1ncc2nc1OCCCCOc1cc(OC(=O)N3CCC(N4CCCCC4)CC3)c(Cl)cc1NC(=O)N2
NCI-H1299
  EC50: > 10000 nM
HeLa
  EC50: 2800 nM
[1]
  EC50: > 10000 nM
[2]
  IC50: 1 nM

## N#Cc1ncc2nc1OC/C=C\COc1cc(OCCCO)c(Cl)cc1NC(=O)N2
NCI-H1299
  Activity: inactive
HeLa
  EC50: > 59300 nM
[1]
  Activity: inactive
[2]
  IC50: 2 nM

## CN(C)c1cc2c(cc1Cl)NC(=O)Nc1cnc(C#N)c(n1)OC/C=C\CO2
NCI-H1299
  EC50: 1700 nM
HeLa
  EC50: 18700 nM
[1]
  EC50: > 10000 nM
[2]
  IC50: 2 nM

## N#Cc1ncc2nc1OCCCCOc1cc(N3CCOC3=O)c(Cl)cc1NC(=O)N2
NCI-H1299
  Activity: inactive
HeLa
  EC50: > 59300 nM
[1]
  Activity: inactive
[2]
  IC50: 6 nM

## CNc1cc2c(cc1Cl)NC(=O)Nc1cnc(C#N)c(n1)OCCCCO2
NCI-H1299
  EC50: > 10000 nM
HeLa
  EC50: > 59300 nM
[1]
  EC50: > 10000 nM
[2]
  IC50: 2 nM

## N#Cc1ncc2nc1OCCCCOc1cc(NC(=O)OCCN3CCOCC3)c(Cl)cc1NC(=O)N2
NCI-H1299
  EC50: > 10000 nM
HeLa
  EC50: > 59300 nM
[1]
  EC50: > 10000 nM
[2]
  IC50: 3 nM

## C[C@H](N)C(=O)Nc1cc2c(cc1Cl)NC(=O)Nc1cnc(C#N)c(n1)OC/C=C\CO2
NCI-H1299
  EC50: 90 nM
HeLa
  EC50: > 59300 nM
[1]
  EC50: > 10000 nM
[2]
  IC50: 3 nM

## N#Cc1ncc2nc1OC/C=C\COc1cc(NCc3cncs3)c(Cl)cc1NC(=O)N2
NCI-H1299
  EC50: 200 nM
HeLa
  EC50: 13600 nM
[1]
  EC50: > 10000 nM
[2]
  IC50: 4 nM

## N#Cc1ncc2nc1OCCCCOc1cc(NCc3cncs3)c(Cl)cc1NC(=O)N2
[3]
  Ki: > 1650 nM
NCI-H1299
  Activity: inactive
[4]
  Ki: > 2860 nM
HeLa
  EC50: 59300 nM
TAK1/TAB1
  Ki: > 1610 nM
[5]
  Ki: > 1680 nM
[6]
  Ki: > 1780 nM
[1]
  Activity: inactive
[7]
  Ki: > 9570 nM
[8]
  Ki: > 1520 nM
[9]
  Ki: > 1550 nM
[10]
  Ki: > 3060 nM
[11]
  Ki: 8180 nM
[12]
  Ki: > 1640 nM
[13]
  Ki: > 1550 nM
[14]
  Ki: > 1440 nM
[15]
  Ki: > 4900 nM
[16]
  Ki: > 1640 nM
[17]
  Ki: 2020 nM
[18]
  Ki: > 1670 nM
[19]
  Ki: > 4120 nM
[20]
  Ki: > 7500 nM
[21]
  Ki: > 1520 nM
SRSF protein kinase 3
  Ki: > 1740 nM
[22]
  Ki: > 1520 nM
[23]
  Ki: > 8570 nM
[24]
  Ki: 1910 nM
[25]
  Ki: > 1500 nM
[26]
  Ki: 1540 nM
[27]
  Ki: > 1670 nM
[28]
  Ki: 949 nM

## N#Cc1ncc2nc1OCCCCOc1cc(OCCO)c(Cl)cc1NC(=O)N2
NCI-H1299
  EC50: 3200 nM
HeLa
  EC50: > 59300 nM
[1]
  EC50: > 10000 nM
[2]
  IC50: 8 nM

## N#Cc1ncc2nc1OCCCCOc1cc(OCCCO)c(Cl)cc1NC(=O)N2
NCI-H1299
  EC50: 2500 nM
HeLa
  EC50: > 59300 nM
[1]
  EC50: > 10000 nM
[2]
  IC50: 1 nM

## N#Cc1ncc2nc1OCCCCOc1cc(P(=O)(O)O)c(Cl)cc1NC(=O)N2
NCI-H1299
  Activity: inactive
HeLa
  EC50: 17400 nM
[1]
  Activity: inactive
[2]
  IC50: 8 nM

## N#Cc1ncc2nc1OCCCCOc1cc(NC(=O)c3ccncc3)c(Cl)cc1NC(=O)N2
NCI-H1299
  Activity: inactive
HeLa
  EC50: 24300 nM
[1]
  Activity: inactive
[2]
  IC50: 4 nM

## N#Cc1ncc2nc1OC/C=C\COc1cc(OCCO)c(Cl)cc1NC(=O)N2
NCI-H1299
  EC50: 1900 nM
HeLa
  EC50: > 59300 nM
[1]
  EC50: > 10000 nM
[2]
  IC50: 1 nM

## N#Cc1ncc2nc1OCCCCOc1cc(N)c(Cl)cc1NC(=O)N2
NCI-H1299
  EC50: < 30 nM
HeLa
  EC50: 3400 nM
[1]
  EC50: 2600 nM
[2]
  IC50: 1 nM

## N#Cc1ncc2nc1OC/C=C\COc1cc(NCCO)c(Cl)cc1NC(=O)N2
NCI-H1299
  EC50: 1300 nM
HeLa
  EC50: > 59300 nM
[1]
  EC50: > 10000 nM
[2]
  IC50: 2 nM

## CN(C)c1cc2c(cc1Cl)NC(=O)Nc1cnc(C#N)c(n1)OCCCCO2
NCI-H1299
  EC50: 540 nM
HeLa
  EC50: 54500 nM
[1]
  EC50: > 10000 nM
[2]
  IC50: 2 nM

## CNc1cc2c(cc1Cl)NC(=O)Nc1cnc(C#N)c(n1)OC/C=C\CO2
NCI-H1299
  EC50: > 10000 nM
HeLa
  EC50: > 59300 nM
[1]
  EC50: > 10000 nM
[2]
  IC50: 2 nM
